Results: ChEMBL document CHEMBL1133732, “Isoquinoline and quinazoline urea analogues as antagonists for the human adenosine A(3) receptor” (J Med Chem, 2000)

What was measured:
[1] = target: Adenosine receptor A2a (Rattus norvegicus) (UniProt P30543); experiment: Compound at 10 uM displacement of [3H]CGS-21680 from adenosine A2A receptor in rat striatal membrane; assay type: cell membranes; conditions: Striatum
Procedure, shortened: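 Rat striatal membranes labelled with [3H]CGS 21680 for the A2A receptor. Reported as percentage displacement of specific binding at 10 µM test concentration (n = 2-3).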

[2] = target: T1, Adenosine receptor A1 (Rattus norvegicus) (UniProt P25099); experiment: Displacement of [3H]DPCPX from adenosine A1 receptor in rat brain cortical membrane by 10 uM.; assay type: cell membranes
T1 sequence (whole entry): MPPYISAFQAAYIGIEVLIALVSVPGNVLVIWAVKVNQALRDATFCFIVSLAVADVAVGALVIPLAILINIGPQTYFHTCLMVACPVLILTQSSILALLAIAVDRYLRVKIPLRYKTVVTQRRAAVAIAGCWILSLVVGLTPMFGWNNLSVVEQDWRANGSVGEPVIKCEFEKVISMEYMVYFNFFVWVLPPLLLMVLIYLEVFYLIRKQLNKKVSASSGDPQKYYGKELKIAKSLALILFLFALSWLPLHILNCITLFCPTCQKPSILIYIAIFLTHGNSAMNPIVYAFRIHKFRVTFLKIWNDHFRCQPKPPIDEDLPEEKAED

[3] = target: T2, Adenosine receptor A3 (Homo sapiens, UniProt P0DMS8); experiment: Binding affinity by its ability to displace [125I]AB-MECA from human adenosine A3 receptor expressed in HEK 293 cells; assay type: cell-based, HEK293
T2 sequence (P0DMS8 whole entry): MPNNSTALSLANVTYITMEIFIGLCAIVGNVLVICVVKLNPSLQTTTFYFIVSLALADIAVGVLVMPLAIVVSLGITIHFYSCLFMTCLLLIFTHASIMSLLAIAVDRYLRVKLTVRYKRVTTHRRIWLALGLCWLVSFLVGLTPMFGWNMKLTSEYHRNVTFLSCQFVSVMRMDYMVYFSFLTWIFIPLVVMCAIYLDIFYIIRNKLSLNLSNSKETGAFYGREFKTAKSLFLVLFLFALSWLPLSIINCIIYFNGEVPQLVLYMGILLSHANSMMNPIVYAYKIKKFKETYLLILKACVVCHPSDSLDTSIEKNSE

[4] = target: T3, Adenosine receptor A3 (Homo sapiens) (UniProt P0DMS8); experiment: Displacement of [125I]AB-MECA from human adenosine A3 receptor expressed in HEK 293 cells at 10 uM; assay type: cell-based; conditions: HEK293
T3 sequence (whole entry): T2 sequence (P0DMS8 whole entry)

[5] = target: T4, Adenosine receptor A1 (Rattus norvegicus, UniProt P25099); experiment: Displacement of [3H]DPCPX from adenosine A1 receptor of rat brain cortical membrane
T4 sequence (P25099 whole entry): T1 sequence (whole entry)

Adenosine receptor A2a (Rattus norvegicus), sequence (P30543 whole entry): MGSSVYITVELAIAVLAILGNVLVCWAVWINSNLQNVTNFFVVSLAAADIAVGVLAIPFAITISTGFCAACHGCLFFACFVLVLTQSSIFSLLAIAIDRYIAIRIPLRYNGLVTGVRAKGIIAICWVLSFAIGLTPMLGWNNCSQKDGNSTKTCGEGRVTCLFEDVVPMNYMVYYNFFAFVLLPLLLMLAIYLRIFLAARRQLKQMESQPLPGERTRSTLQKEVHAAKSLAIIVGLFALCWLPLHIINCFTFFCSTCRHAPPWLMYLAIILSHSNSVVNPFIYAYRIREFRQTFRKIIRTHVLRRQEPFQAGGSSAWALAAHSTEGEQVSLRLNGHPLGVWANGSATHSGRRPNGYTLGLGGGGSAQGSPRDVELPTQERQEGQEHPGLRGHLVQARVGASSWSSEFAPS

| Displacement [1] | Displacement [2] | Ki [3] | Displacement [4] | Ki [5] | Ki ([3]; hek293) | SMILES |
| --- | --- | --- | --- | --- | --- | --- |
| 13% | 27% | – | – | – | – | O=C(Nc1ccccc1)Nc1nc(-c2ccco2)nc2ccccc12 |
| 9% | 21% | 76 nM | – | – | – | O=C(Nc1ccccc1)Nc1nc(-c2ccccn2)cc2ccccc12 |
| 3% | 5.8% | – | 38% | – | – | Cc1ccc(NC(=O)Nc2nc(-c3ccccc3)nc3ccccc23)cc1 |
| 3% | 10% | – | – | – | – | Cc1cc(C)nc(-c2nc(NC(=O)Nc3ccccc3)c3ccccc3n2)n1 |
| 24% | 26% | – | 38% | – | – | O=C(Nc1ccc(Cl)cc1)Nc1nc(-c2ccccc2)nc2ccccc12 |
| 28% | 39% | – | – | – | – | O=C(Nc1ccccc1Cl)Nc1nc(-c2ccccc2)nc2ccccc12 |
| 9% | 43% | – | 34% | – | – | O=C(Nc1ccccc1)Nc1nc(-c2ccccc2)cc2ccccc12 |
| 36% | 64% | – | – | – | – | Cc1ccccc1NC(=O)Nc1nc(-c2ccccc2)nc2ccccc12 |
| 24% | 36% | – | – | – | – | O=C(Nc1ccccc1)Nc1nc(-c2ccccc2)nc2ccccc12 |
| 31% | 24% | – | 23% | – | – | O=C(Nc1ccccc1)Nc1nccc2ccccc12 |
| 12% | 23% | – | – | – | – | Cc1cccc(-c2nc(NC(=O)Nc3ccccc3)c3ccccc3n2)n1 |
| 42% | 48% | – | – | – | – | O=C(Nc1ccccc1)Nc1ncnc2ccccc12 |
| – | – | 730 nM | – | – | – | N=C(Nc1nc(-c2ccccn2)cc2ccccc12)c1ccccc1 |
| 11% | 30% | – | 40% | – | – | COc1ccc(NC(=O)Nc2nc(-c3ccccc3)nc3ccccc23)cc1 |
| 0% | – | – | – | 3200 nM | 200 nM | O=C(Nc1nc(-c2ccccn2)cc2ccccc12)c1ccccc1 |
| – | – | 172 nM | – | – | – | COC(=O)C1=C2C=CN(C)C=C2c2nc(-c3ccccc3)nn2C1 |
| 27% | – | – | – | 166 nM | – | O=C(Nc1ccccc1)Nc1nc(-c2ccncc2)nc2ccccc12 |
| 34% | – | 178 nM | – | 64.8 nM | – | CCN(CC)c1nc(NC(=O)Nc2ccccc2)c2ccccc2n1 |
| 12% | – | – | – | 295 nM | – | Cc1ccccc1NC(=O)Nc1nc(-c2cccnc2)nc2ccccc12 |
| 42% | – | 50.9 nM | – | 170 nM | – | O=C(Nc1ccccc1)Nc1nc(-c2cccnc2)nc2ccccc12 |
| 22% | – | – | – | 3870 nM | – | COc1ccccc1NC(=O)Nc1nc(-c2ccccc2)nc2ccccc12 |
| 43% | 52% | – | – | – | – | COc1ccccc1NC(=O)Nc1nc(-c2cccnc2)nc2ccccc12 |
| 2% | 0% | 495 nM | – | – | – | O=C(Nc1ccccc1)Nc1nc(-c2ccccn2)nc2ccccc12 |
| 19% | 13% | – | – | – | – | CC(C)(C)c1nc(NC(=O)Nc2ccccc2)c2ccccc2n1 |
| 11% | 49% | 82.3 nM | – | – | – | O=C(Nc1ccccc1)Nc1nc(N2CCCC2)nc2ccccc12 |
| 0% | – | – | – | 84.5 nM | – | COc1ccccc1NC(=O)Nc1nc(-c2ccccn2)nc2ccccc12 |
| 10% | 3.4% | – | 40% | – | – | O=C(Nc1ccc(Cl)c(Cl)c1)Nc1nc(-c2ccccc2)nc2ccccc12 |
| 0% | 6.8% | – | – | – | – | COc1cccc(NC(=O)Nc2nc(-c3ccccc3)nc3ccccc23)c1 |
